Common to all, as to assay type: functional
Assay [1] concerns Aphis medicaginis. Description: Insecticidal activity against Aphis medicaginis in soybean tender shoots assessed as mortality treated for 5 secs measured after 48 hr.
In assay [2] the test system is Aphis medicaginis. Kind of assay: Insecticidal activity against Aphis medicaginis in soybean tender shoots assessed as mortality at 0.5 mg/ml treated for 5 secs measured after 48 hr. An outline of the steps:
(§1)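 Insects held at 26 °C, 60% relative humidity, 14 h photoperiod. Acetone stock at 0.5 mg/mL is diluted with water containing TW-20. Soybean tender shoots bearing 60 insects are dipped for 5 s, drained, then kept under the same conditions. Mortality is scored after 48 h relative to untreated controls, in triplicate.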

In assay [3] the test system is Aphis medicaginis. Description: Insecticidal activity against Aphis medicaginis in soybean tender shoots assessed as mortality at 0.2 mg/ml treated for 5 secs measured after 48 hr. The essentials: as §1
The subject of a further assay is Cladosporium cucumerinum. Description: Fungicidal activity against Cladosporium cucumerinum assessed as growth inhibition at 50 ug/ml at 23 degC after 3 days. The settings on record: 72 h, read-out: GI. An outline of the steps: (§2)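 Test solutions were made at 500 µg/mL and mixed 1:9 with agar medium to give 50 µg/mL plates. A 4 mm plug from the edge of actively growing mycelium was placed at the plate centre and incubated at 23 °C. Colony diameter was measured after 3 days against a sterile water plus medium blank, in triplicate. Inhibition = [(C − T)/C] × 100%.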

The next assay concerns Mycosphaerella arachidis. Description: Fungicidal activity against Mycosphaerella arachidis assessed as growth inhibition at 50 ug/ml at 23 degC after 3 days. The settings on record: 72 h, read-out: GI. The essentials:
as §2

A further assay relates to Alternaria solani. Description: Fungicidal activity against Alternaria solani assessed as growth inhibition at 50 ug/ml at 23 degC after 3 days. The settings on record: 72 h, read-out: GI. The essentials: as §2
Assay [4] deals with Botryosphaeria berengeriana. Kind of assay: Fungicidal activity against Botryosphaeria berengeriana assessed as growth inhibition at 50 ug/ml at 23 degC after 3 days. As to conditions: for inhibition of growth at 50 µg/mL: 72 h, read-out: GI. The essentials:
as §2

A further assay concerns Fusarium graminearum. Kind of assay: Fungicidal activity against Fusarium graminearum assessed as growth inhibition at 50 ug/ml at 23 degC after 3 days. The settings on record: for inhibition of growth at 50 µg/mL: 72 h, read-out: GI. The essentials: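 Mycelial growth test in agar plates with 50 µg/mL final compound (from 500 µg/mL solution diluted into medium). A 4 mm plug from active mycelium fringe is placed centrally and incubated at 23 °C. Diameter is read after 3 days against a sterile water plus medium blank, in triplicate. Inhibition I = [(C − T)/C] × 100%.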

The test system of another assay is Tetranychus cinnabarinus. Kind of assay: Insecticidal activity against Tetranychus cinnabarinus (carmine spider mite) in soybean tender shoots assessed as mortality at 0.2 mg/ml treated for 5 secs measured after 48 hr. An outline of the steps:
as §1

The subject of a further assay is Cucumis sativus. Kind of assay: Growth regulation of Cucumis sativus (cucumber) seeds assessed as rhizogenesis at 10 ug/ml at 24 degC after 3 days by cucumber cotyledon test. An outline of the steps:
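Cucumber seeds (JINKE No. 4) were germinated in the dark at 24 °C for 3 days, and cotyledons of uniform size were selected. Sample in DMF (10 µg/mL) was sprayed onto filter paper and dried, then the paper was wetted with distilled water. Ten cotyledons were incubated in the dark at 24 °C for 3 days. Rhizogenesis was counted per 10 hypocotyls, in triplicate, with a distilled-water control and Student's t test.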

≈ marks a conversion by molar mass, not a printed value. Calls of active or inactive are those of the source. The rule behind the calls is not given here.

Take `O=[N+]([O-])/N=C1\NCCN1Cc1ccc(Cl)nc1` [IMIDACLOPRID]: the LC50 with Aphis medicaginis [1] was found to be 9.1 µg/mL (≈ 35.6 µM). Also, the mortality at 500 µg/mL with Aphis medicaginis [2] was 94.7%. For the same compound, the mortality at 200 µg/mL in the assay with Aphis medicaginis [3] was 92.1%.
For the compound `Cn1nc(C(F)(F)F)c(/C=N/OCc2cnc(Cl)s2)c1Sc1ccc(Cl)cc1`, the inhibition of growth at 50 µg/mL in the assay on Cladosporium cucumerinum was 18.9%; in the assay with Mycosphaerella arachidis, 25.8%; with Alternaria solani it was 28.8%; in [4], 42.4%; in the assay on Fusarium graminearum it was 32.6%. Further, the LC50 with Aphis medicaginis [1] worked out at 26.2 µg/mL (≈ 56.1 µM). Moreover, the mortality at 500 µg/mL in the assay with Aphis medicaginis [2] stood at 91.4%. For the same compound, the figures for the mortality at 200 µg/mL in the assay with Tetranychus cinnabarinus and in the assay on Aphis medicaginis [3] were 11.3% and 80.4%, respectively. In the assay with Cucumis sativus, the Activity stood at 34.7%.
Regarding `Cn1nc(C(F)(F)F)c(/C=N/OCc2cnc(Cl)s2)c1Oc1ccc(Cl)cc1Cl`, the inhibition of growth at 50 µg/mL in the assay on Cladosporium cucumerinum was 32.3%; with Mycosphaerella arachidis, 42.5%; in the assay with Alternaria solani, 29.2%; in the assay on Fusarium graminearum, 24.3%. In addition, in the assay with Aphis medicaginis [1], the LC50 was found to be 22.9 µg/mL (≈ 47.1 µM). Also, in [4], the “growth inhibition (GI)” value is “inactive”. Besides, the mortality at 500 µg/mL in the assay on Aphis medicaginis [2] was 97.4%. In addition, the mortality at 200 µg/mL in the assay with Tetranychus cinnabarinus was found to be 7.2%; in the assay with Aphis medicaginis [3], 86.3%. Further, in the assay with Cucumis sativus, the Activity was determined as 72.3%.
As to `Cc1ccccc1Oc1c(/C=N/OCc2cnc(Cl)s2)c(C(F)(F)F)nn1C`, the inhibition of growth at 50 µg/mL stood at 32.6% in the assay with Cladosporium cucumerinum; 10% with Mycosphaerella arachidis; 42.6% in the assay on Alternaria solani; 35% in assay [4]; 21.2% in the assay on Fusarium graminearum. The mortality at 500 µg/mL with Aphis medicaginis [2] was found to be 90.4%. Besides, the mortality at 200 µg/mL in the assay on Tetranychus cinnabarinus is 9.3%; with Aphis medicaginis [3], 81.3%. Also, the Activity in the assay on Cucumis sativus is -26.8%.
Turning to `Cc1ccc(Cl)c(Oc2c(/C=N/OCc3cnc(Cl)s3)c(C(F)(F)F)nn2C)c1`, the inhibition of growth at 50 µg/mL with Cladosporium cucumerinum was found to be 48.5%; with Mycosphaerella arachidis, 10.1%; with Alternaria solani it was 32.3%; in assay [4], 29.8%. Besides, the mortality at 500 µg/mL in the assay with Aphis medicaginis [2] worked out at 83.4%. Further, the “growth inhibition (GI)” value in the assay on Fusarium graminearum is “inactive”. For the same compound, the mortality at 200 µg/mL in the assay with Tetranychus cinnabarinus was 17.4%; in the assay on Aphis medicaginis [3] it was 69.2%. Also, the Activity with Cucumis sativus is 37.9%.

The record behind these values is ChEMBL document CHEMBL3044850, “Synthesis and biological activities of novel pyrazole oxime derivatives containing a 2-chloro-5-thiazolyl moiety” (2008).
